Data reported in ChEMBL document CHEMBL1140410, “Discovery of the novel antithrombotic agent 5-chloro-N-({(5S)-2-oxo-3- [4-(3-oxomorpholin-4-yl)phenyl]-1,3-oxazolidin-5-yl}methyl)thiophene- 2-carboxamide (BAY 59-7939): an oral, direct factor Xa inhibitor” (J Med Chem, 2005).

Assays:
Rattus norvegicus [1] = organism: Rattus norvegicus; test: In vitro inhibitory concentration of compound required to double the time to fibrin formation upon incubation with rat plasma for 10 minutes at 37 degrees C; type: functional
Procedure, shortened: (§1)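 Inhibitor at increasing concentrations, or solvent, added to plasma and incubated 10 min at 37 °C. PT then measured in a coagulometer using commercial kits and compared with control plasma. Value is the concentration that doubles time to fibrin formation.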

[2] = Oral bioavailability in rat; type: ADME, organism-based; settings: in vivo
[3] = Plasma clearance in wistar rats after intravenous administration of the compound at a dose of 1 mg/kg; type: ADME, organism-based; parameters: dose 1 mg/kg, route intravenous; settings: rat
Procedure, shortened: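 Rats given 1 mg kg-1 iv in EtOH/PEG400 (1:9), 1 mL kg-1.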

[4] = Half-life after intravenous administration to rats; type: ADME, organism-based; settings: rat, in vivo
[5] = Fraction of unbound compound in rat plasma; type: ADME, cell-free
Procedure, shortened: (§2)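 Equilibrium dialysis of [14C]-labelled compound in plasma at targets of 0.1–100 mg L-1. Spiked plasma preincubated 15 min at 37 °C, then dialyzed 1 h at 37 °C against PBS pH 7.4 across a cellulose membrane. Radioactivity in buffer and plasma counted by LSC; fu = cu/c × 100.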

Rattus norvegicus [6] = test: In vivo antithrombotic activity of compound in the arteriovenous shunt model in anesthetized rats after peroral administration; type: functional; settings: po
Procedure, shortened: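 Anesthetized rats, AV shunt from right carotid artery to left jugular vein, containing a nylon thread folded into a 20 mm double string. Compound in solutol/ethanol/water (40%/10%/50% v/v/v), or vehicle, dosed orally 90 min before thrombus induction. Shunt opened for 15 min, then the thread with thrombus was removed and weighed.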

Rattus norvegicus [7] = test: In vivo antithrombotic activity of compound in the arteriovenous shunt model in anesthetized rats after intravenous administration; type: functional
Procedure, shortened: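 Anesthetized rats with a carotid artery to jugular vein shunt: PE-60 catheters joined by a 30 mm PE-160 tube holding a rough nylon thread folded into a 20 mm double string. Compound in PEG/water/glycerol (996 g/100 g/60 g), or vehicle, given as iv bolus into a tail vein 10 min before thrombus induction. Shunt open 15 min; thread with thrombus withdrawn and weighed.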

[8] = Apparent volume of distribution at equilibrium after intravenous administration in rats; type: ADME, organism-based; settings: rat, in vivo, read-out: Vss
Coagulation factor X [9] = target: T1, Coagulation factor X (Homo sapiens, UniProt P00742); test: In vitro inhibitory concentration of compound required to double the time to fibrin formation upon incubation with human plasma for 10 minutes at 37 degrees C; type: functional, cell-free; procedure, shortened: as §1
T1 sequence (P00742 41-179 limits assumed): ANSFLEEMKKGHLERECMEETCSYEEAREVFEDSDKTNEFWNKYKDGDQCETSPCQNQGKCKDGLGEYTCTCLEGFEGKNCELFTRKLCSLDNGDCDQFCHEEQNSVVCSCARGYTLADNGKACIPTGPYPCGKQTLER
T1 sequence (P00742 235-488 limits assumed): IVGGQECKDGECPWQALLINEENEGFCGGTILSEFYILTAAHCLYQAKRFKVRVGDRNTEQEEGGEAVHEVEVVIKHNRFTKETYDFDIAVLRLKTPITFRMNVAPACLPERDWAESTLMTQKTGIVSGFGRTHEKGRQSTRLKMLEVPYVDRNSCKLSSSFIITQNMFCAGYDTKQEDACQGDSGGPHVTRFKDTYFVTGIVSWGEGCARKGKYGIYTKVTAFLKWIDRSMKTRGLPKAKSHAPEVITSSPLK

Coagulation factor X [10] = target: T1, Coagulation factor X; test: In vitro inhibition of human coagulation factor Xa after incubation for 10 min at 25 degree C
[11] = Plasma clearance in wistar rats after intravenous administration of the compound at a dose of 0.3 mg/kg; type: ADME, organism-based; parameters: dose 0.3 mg/kg, route intravenous; settings: rat
Procedure, shortened: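 Rats given 0.3 mg kg-1 iv in plasma/DMSO (99:1), 2 mL kg-1.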

[12] = Bioavailability in female Beagle dog is the mean value of AUCnorm perorally to AUCnorm intravenously; type: ADME, organism-based, Canis lupus familiaris; settings: in vivo, po
Procedure, shortened: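 Female beagle dogs dosed po at 0.3, 1 and 3 mg kg-1, 1 mL kg-1. Bioavailability = AUCnorm after oral dosing divided by AUCnorm after iv 0.3 or 1.0 mg kg-1 infusion.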

[13] = Mean plasma clearance in wistar rats after intravenous administration of the compound at a dose of 1 and 3 mg/kg; type: ADME, organism-based; parameters: dose 3 mg/kg, route intravenous; settings: rat
Procedure, shortened: (§3)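 Rats given 1 and 3 mg kg-1 iv in PEG400/water (6:4), 5 mL kg-1. Values are means over both doses.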

[14] = Mean plasma clearance in female Beagle dogs after intravenous administration of the compound at a dose of 0.3 and 1 mg/kg; type: ADME, organism-based, Canis lupus familiaris; parameters: dose 1 mg/kg, route intravenous; settings: dog
[15] = Fraction of unbound compound in female Beagle dog plasma; type: ADME, cell-free, Canis lupus familiaris; settings: read-out: Fraction free drug in plasma; procedure, shortened: as §2
[16] = Mean half-life after intravenous administration to rats at a dose of 1 and 3 mg/kg; type: ADME, organism-based; parameters: dose 3 mg/kg, route intravenous; settings: rat, in vivo; procedure, shortened: as §3
[17] = Mean half-life after intravenous administration to female Beagle dogs at a dose of 0.3 and 1 mg/kg; type: ADME, organism-based, Canis lupus familiaris; parameters: dose 1 mg/kg, route intravenous; settings: dog, in vivo
[18] = Mean apparent volume of distribution at equilibrium after intravenous administration in rats at a dose of 1 and 3 mg/kg; type: ADME, organism-based; parameters: dose 3 mg/kg, route intravenous; settings: rat, in vivo, read-out: Vss; procedure, shortened: as §3
[19] = Mean apparent volume of distribution at equilibrium after administration in female Beagle dogs at a dose of 0.3 and 1 mg kg-1 intravenously; type: ADME, organism-based, Canis lupus familiaris; parameters: dose 1 mg kg-1, route intravenous; settings: dog, in vivo, iv, read-out: Vss

Row | SMILES | Concentration (Rattus norvegicus [1]) [µM] | ED50 (Rattus norvegicus [6]) [mg/kg] | ED50 (Rattus norvegicus [7]) [mg/kg] | Concentration (Coagulation factor X [9]) [µM] | IC50 (Coagulation factor X [10]) [nM] | other results
1 | O=C(NC[C@H]1CN(c2ccc(N3CCCC3=O)cc2)C(=O)O1)c1ccc(Cl)s1 | 2.8 | > 30 | 7 |  |  | bioavailability [2]: 65%; clearance [3]: 2.83 mL/min/kg; half-life [4]: 66 min; fraction unbound ([5]; read-out: Fraction free drug in plasma): 0.002; Vd [8]: 0.21 L/kg
2 | Nc1cc(N2C[C@H](CNC(=O)c3ccc(Cl)s3)OC2=O)ccc1N1CCOCC1=O | 0.49 |  |  | 0.3 |  | 
3 | N=C(N)COc1cccc(CN2CC3C(NC(=O)c4ccc(Cl)s4)C=CC[C@H]3C2=O)c1 (some centres not stated) |  |  |  |  | 120 | 
4 | O=C(NC[C@H]1CN(c2ccc(N3CCOCC3=O)c(C(F)(F)F)c2)C(=O)O1)c1ccc(Cl)s1 | 0.32 |  | 3 | 0.26 |  | 
5 | O=C(NC[C@H]1CN(c2ccc(N3CCOCC3=O)c(F)c2)C(=O)O1)c1ccc(Cl)s1 | 0.32 | 10 | 1 | 0.17 |  | clearance [11]: 18.2 mL/min/kg; half-life [4]: 18 min; Vd [8]: 0.32 L/kg
6 | O=C(NC[C@H]1CN(c2ccc(N3CCSCC3)c(F)c2)C(=O)O1)c1cccs1 |  |  |  |  | 20000 | 
7 | O=C(NC[C@H]1CN(c2ccc(N3CCOCC3=O)cc2)C(=O)O1)c1ccc(Cl)s1 [RIVAROXABAN] | 0.3 | 5 | 1 | 0.23 |  | bioavailability [2]: 60%; bioavailability [12]: 86%; clearance [13]: 6.67 mL/min/kg; clearance [14]: 5 mL/min/kg; Fraction free drug in plasma [5]: 1.3%; fraction unbound [15]: 0.104; half-life [16]: 54 min; half-life [17]: 54 min; Vd [18]: 0.3 L/kg; Vd [19]: 0.4 L/kg
8 | Nc1cc(C(=O)NC[C@H]2CN(c3ccc(N4CCOCC4=O)cc3)C(=O)O2)sc1Cl |  |  |  |  | 8.5 | 
